Measured values from ChEMBL document CHEMBL2331504, “New pyrazole derivatives containing 1,2,4-triazoles and benzoxazoles as potent antimicrobial and analgesic agents” (2013).
Converted amounts (≈) assume the structure as drawn.

How the values were obtained:
Format in all cases: functional
Candida albicans = assay: Antimicrobial activity against Candida albicans after 16 hrs by serial dilution method
Procedure, shortened: (§1)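 Tube broth serial dilution in trypticase soya broth, from 1 mg/mL DMF stocks. Cultures were grown 6 h at 37 °C, adjusted to a McFarland standard, then diluted to a 10^5 cfu/mL inoculum. Tubes were incubated 16 h at 37 °C, alongside inoculum and broth controls and ceftriaxone or fluconazole reference. MIC was read as the tubes showing no visible growth.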

Rattus norvegicus [1] = assay: Analgesic activity against Wistar albino rat at 200 mg/kg, ip measured immediately after compound administration by tail flick method (reference value: 1.9 +/- 0.12 %); settings: route intraperitoneal, read-out: INH
Rattus norvegicus [2] = assay: Analgesic activity against Wistar albino rat at 200 mg/kg, ip measured immediately after 30 mins post compound treatment by tail flick method (reference value: 4.20 +/- 0.12 %); settings: 0.5 h, route intraperitoneal
Staphylococcus aureus = assay: Antimicrobial activity against Staphylococcus aureus after 16 hrs by serial dilution method; procedure, shortened: as §1
Rattus norvegicus [3] = assay: Analgesic activity against Wistar albino rat at 200 mg/kg, ip measured immediately after 120 mins post compound treatment by tail flick method (reference value: 2.22 +/- 0.07 %); settings: 2 h, route intraperitoneal, read-out: INH
Escherichia coli = assay: Antimicrobial activity against Escherichia coli after 16 hrs by serial dilution method; procedure, shortened: as §1
Bacillus subtilis = assay: Antimicrobial activity against Bacillus subtilis after 16 hrs by serial dilution method; procedure, shortened: as §1
Pseudomonas aeruginosa = assay: Antimicrobial activity against Pseudomonas aeruginosa after 16 hrs by serial dilution method; procedure, shortened: as §1
Rattus norvegicus [4] = assay: Analgesic activity against Wistar albino rat at 200 mg/kg, ip measured immediately after 60 mins post compound treatment by tail flick method (reference value: 4.18 +/- 0.13 %); settings: 1 h, route intraperitoneal, read-out: INH
Rattus norvegicus [5] = assay: Analgesic activity against Wistar albino rat at 2 mg/kg, ip measured immediately after 30 mins post compound treatment by tail flick method (reference value: 4.20 +/- 0.12 %); settings: 0.5 h, route intraperitoneal
Rattus norvegicus [6] = assay: Analgesic activity against Wistar albino rat at 2 mg/kg, ip measured immediately after compound administration by tail flick method (reference value: 1.9 +/- 0.12 %); settings: route intraperitoneal
Rattus norvegicus [7] = assay: Analgesic activity against Wistar albino rat at 2 mg/kg, ip measured immediately after 60 mins post compound treatment by tail flick method (reference value: 4.18 +/- 0.13 %); settings: 1 h, route intraperitoneal
Rattus norvegicus [8] = assay: Analgesic activity against Wistar albino rat at 2 mg/kg, ip measured immediately after 120 mins post compound treatment by tail flick method (reference value: 2.22 +/- 0.07 %); settings: 2 h, route intraperitoneal

## O=C(CSc1nc2ccccc2o1)N/N=C/c1c[nH]nc1-c1cc(Cl)sc1Cl
Candida albicans
  MIC: 25 µg/mL (≈ 55.3 µM)
Rattus norvegicus [1]
  tail-flick reaction time at 200 mg/kg: 2.55%
Rattus norvegicus [2]
  inhibition in vivo at 200 mg/kg: 2.82%
Staphylococcus aureus
  MIC: 6.25 µg/mL (≈ 13.8 µM)
Rattus norvegicus [3]
  tail flick reaction time at 200 mg/kg: 3.06%
Escherichia coli
  MIC: 3.12 µg/mL (≈ 6.91 µM)
Bacillus subtilis
  MIC: 3.12 µg/mL (≈ 6.91 µM)
Pseudomonas aeruginosa
  MIC: 6.25 µg/mL (≈ 13.8 µM)
Rattus norvegicus [4]
  tail-flick reaction time at 200 mg/kg: 2.93%

## Sc1nnc(COc2cccc3ccccc23)n1/N=C/c1c[nH]nc1-c1ccc(Cl)cc1Cl
Candida albicans
  MIC: 12.5 µg/mL (≈ 25.2 µM)
Rattus norvegicus [1]
  tail-flick reaction time at 200 mg/kg: 2.85%
Rattus norvegicus [2]
  inhibition in vivo at 200 mg/kg: 2.93%
Staphylococcus aureus
  MIC: 6.25 µg/mL (≈ 12.6 µM)
Rattus norvegicus [3]
  tail flick reaction time at 200 mg/kg: 3.08%
Escherichia coli
  MIC: 3.12 µg/mL (≈ 6.31 µM)
Bacillus subtilis
  MIC: 3.12 µg/mL (≈ 6.31 µM)
Pseudomonas aeruginosa
  MIC: 1.61 µg/mL (≈ 3.26 µM)
Rattus norvegicus [4]
  tail-flick reaction time at 200 mg/kg: 2.25%

## O=C(CSc1nc2ccccc2o1)N/N=C/c1c[nH]nc1-c1ccc(-c2ccccc2)cc1
Candida albicans
  MIC: 25 µg/mL (≈ 55.1 µM)
Rattus norvegicus [1]
  tail-flick reaction time at 200 mg/kg: 3.13%
Rattus norvegicus [2]
  inhibition in vivo at 200 mg/kg: 3.27%
Staphylococcus aureus
  MIC: 12.5 µg/mL (≈ 27.6 µM)
Rattus norvegicus [3]
  tail flick reaction time at 200 mg/kg: 3.63%
Escherichia coli
  MIC: 25 µg/mL (≈ 55.1 µM)
Bacillus subtilis
  MIC: 12.5 µg/mL (≈ 27.6 µM)
Pseudomonas aeruginosa
  MIC: 12.5 µg/mL (≈ 27.6 µM)
Rattus norvegicus [4]
  tail-flick reaction time at 200 mg/kg: 3.43%

## Sc1nnc(COc2cccc3ccccc23)n1/N=C/c1c[nH]nc1-c1cc(Cl)sc1Cl
Candida albicans
  MIC: 6.25 µg/mL (≈ 12.5 µM)
Rattus norvegicus [1]
  tail-flick reaction time at 200 mg/kg: 2.67%
Rattus norvegicus [2]
  inhibition in vivo at 200 mg/kg: 2.52%
Staphylococcus aureus
  MIC: 1.61 µg/mL (≈ 3.22 µM)
Rattus norvegicus [3]
  tail flick reaction time at 200 mg/kg: 2.2%
Escherichia coli
  MIC: 3.12 µg/mL (≈ 6.23 µM)
Bacillus subtilis
  MIC: 1.61 µg/mL (≈ 3.22 µM)
Pseudomonas aeruginosa
  MIC: 1.61 µg/mL (≈ 3.22 µM)
Rattus norvegicus [4]
  tail-flick reaction time at 200 mg/kg: 2.28%

## CSc1ccc(-c2n[nH]cc2/C=N/Nc2nc3cc(Cl)cc(Cl)c3o2)cc1
Candida albicans
  MIC: 25 µg/mL (≈ 59.8 µM)
Rattus norvegicus [1]
  tail-flick reaction time at 200 mg/kg: 3.25%
Rattus norvegicus [2]
  inhibition in vivo at 200 mg/kg: 3.42%
Staphylococcus aureus
  MIC: 6.25 µg/mL (≈ 14.9 µM)
Rattus norvegicus [3]
  tail flick reaction time at 200 mg/kg: 3.63%
Escherichia coli
  MIC: 12.5 µg/mL (≈ 29.9 µM)
Bacillus subtilis
  MIC: 12.5 µg/mL (≈ 29.9 µM)
Pseudomonas aeruginosa
  MIC: 12.5 µg/mL (≈ 29.9 µM)
Rattus norvegicus [4]
  tail-flick reaction time at 200 mg/kg: 3.57%

## CO/N=C(\C(=O)N[C@@H]1C(=O)N2C(C(=O)O)=C(CSc3nc(=O)c(O)nn3C)CS[C@H]12)c1csc(N)n1 [CEFTRIAXONE]
Staphylococcus aureus
  MIC: 3.12 µg/mL (≈ 5.63 µM)
Escherichia coli
  MIC: 1.61 µg/mL (≈ 2.91 µM)
Bacillus subtilis
  MIC: 1.61 µg/mL (≈ 2.91 µM)
Pseudomonas aeruginosa
  MIC: 1.61 µg/mL (≈ 2.91 µM)

## Cc1ccc(-c2nnc(S)n2/N=C/c2c[nH]nc2-c2ccc(Cl)cc2Cl)cn1
Candida albicans
  MIC: 6.25 µg/mL (≈ 14.5 µM)
Rattus norvegicus [1]
  tail-flick reaction time at 200 mg/kg: 2.93%
Rattus norvegicus [2]
  inhibition in vivo at 200 mg/kg: 3.5%
Staphylococcus aureus
  MIC: 3.12 µg/mL (≈ 7.26 µM)
Rattus norvegicus [3]
  tail flick reaction time at 200 mg/kg: 2.98%
Escherichia coli
  MIC: 3.12 µg/mL (≈ 7.26 µM)
Bacillus subtilis
  MIC: 1.61 µg/mL (≈ 3.75 µM)
Pseudomonas aeruginosa
  MIC: 1.61 µg/mL (≈ 3.75 µM)
Rattus norvegicus [4]
  tail-flick reaction time at 200 mg/kg: 4.15%

## OC(Cn1cncn1)(Cn1cncn1)c1ccc(F)cc1F [FLUCONAZOLE]
Candida albicans
  MIC: 6.25 µg/mL (≈ 20.4 µM)

## Clc1cc(Cl)c2oc(N/N=C/c3c[nH]nc3-c3ccc(-c4ccccc4)cc3)nc2c1
Candida albicans
  MIC: 25 µg/mL (≈ 55.8 µM)
Rattus norvegicus [1]
  tail-flick reaction time at 200 mg/kg: 2.43%
Rattus norvegicus [2]
  inhibition in vivo at 200 mg/kg: 2.65%
Staphylococcus aureus
  MIC: 12.5 µg/mL (≈ 27.9 µM)
Rattus norvegicus [3]
  tail flick reaction time at 200 mg/kg: 2.95%
Escherichia coli
  MIC: 12.5 µg/mL (≈ 27.9 µM)
Bacillus subtilis
  MIC: 25 µg/mL (≈ 55.8 µM)
Pseudomonas aeruginosa
  MIC: 12.5 µg/mL (≈ 27.9 µM)
Rattus norvegicus [4]
  tail-flick reaction time at 200 mg/kg: 2.77%

## Clc1ccc(-c2n[nH]cc2/C=N/Nc2nc3cc(Cl)cc(Cl)c3o2)c(Cl)c1
Candida albicans
  MIC: 12.5 µg/mL (≈ 28.3 µM)
Rattus norvegicus [1]
  tail-flick reaction time at 200 mg/kg: 2.75%
Rattus norvegicus [2]
  inhibition in vivo at 200 mg/kg: 2.92%
Staphylococcus aureus
  MIC: 12.5 µg/mL (≈ 28.3 µM)
Rattus norvegicus [3]
  tail flick reaction time at 200 mg/kg: 3.2%
Escherichia coli
  MIC: 12.5 µg/mL (≈ 28.3 µM)
Bacillus subtilis
  MIC: 6.25 µg/mL (≈ 14.2 µM)
Pseudomonas aeruginosa
  MIC: 3.12 µg/mL (≈ 7.08 µM)
Rattus norvegicus [4]
  tail-flick reaction time at 200 mg/kg: 3.05%

## CSc1ccc(-c2n[nH]cc2/C=N/n2c(S)nnc2-c2ccncc2)cc1
Candida albicans
  MIC: 12.5 µg/mL (≈ 31.8 µM)
Rattus norvegicus [1]
  tail-flick reaction time at 200 mg/kg: 2.62%
Rattus norvegicus [2]
  inhibition in vivo at 200 mg/kg: 2.77%
Staphylococcus aureus
  MIC: 3.12 µg/mL (≈ 7.94 µM)
Rattus norvegicus [3]
  tail flick reaction time at 200 mg/kg: 2.9%
Escherichia coli
  MIC: 3.12 µg/mL (≈ 7.94 µM)
Bacillus subtilis
  MIC: 3.12 µg/mL (≈ 7.94 µM)
Pseudomonas aeruginosa
  MIC: 6.25 µg/mL (≈ 15.9 µM)
Rattus norvegicus [4]
  tail-flick reaction time at 200 mg/kg: 2.83%

## CSc1ccc(-c2n[nH]cc2/C=N/NC(=O)CSc2nc3ccccc3o2)cc1
Candida albicans
  MIC: 12.5 µg/mL (≈ 29.5 µM)
Rattus norvegicus [1]
  tail-flick reaction time at 200 mg/kg: 3.05%
Rattus norvegicus [2]
  inhibition in vivo at 200 mg/kg: 3.15%
Staphylococcus aureus
  MIC: 6.25 µg/mL (≈ 14.8 µM)
Rattus norvegicus [3]
  tail flick reaction time at 200 mg/kg: 3.83%
Escherichia coli
  MIC: 6.25 µg/mL (≈ 14.8 µM)
Bacillus subtilis
  MIC: 12.5 µg/mL (≈ 29.5 µM)
Pseudomonas aeruginosa
  MIC: 6.25 µg/mL (≈ 14.8 µM)
Rattus norvegicus [4]
  tail-flick reaction time at 200 mg/kg: 3.53%

## Clc1cc(Cl)c2oc(N/N=C/c3c[nH]nc3-c3cc(Cl)sc3Cl)nc2c1
Candida albicans
  MIC: 12.5 µg/mL (≈ 28 µM)
Rattus norvegicus [1]
  tail-flick reaction time at 200 mg/kg: 2.98%
Rattus norvegicus [2]
  inhibition in vivo at 200 mg/kg: 3.03%
Staphylococcus aureus
  MIC: 3.12 µg/mL (≈ 6.99 µM)
Rattus norvegicus [3]
  tail flick reaction time at 200 mg/kg: 3.1%
Escherichia coli
  MIC: 3.12 µg/mL (≈ 6.99 µM)
Bacillus subtilis
  MIC: 6.25 µg/mL (≈ 14 µM)
Pseudomonas aeruginosa
  MIC: 3.12 µg/mL (≈ 6.99 µM)
Rattus norvegicus [4]
  tail-flick reaction time at 200 mg/kg: 3.07%

## O=C(CSc1nc2ccccc2o1)N/N=C/c1c[nH]nc1-c1ccc(Cl)cc1Cl
Candida albicans
  MIC: 12.5 µg/mL (≈ 28 µM)
Rattus norvegicus [1]
  tail-flick reaction time at 200 mg/kg: 2.27%
Rattus norvegicus [2]
  inhibition in vivo at 200 mg/kg: 3.38%
Staphylococcus aureus
  MIC: 12.5 µg/mL (≈ 28 µM)
Rattus norvegicus [3]
  tail flick reaction time at 200 mg/kg: 3.62%
Escherichia coli
  MIC: 3.12 µg/mL (≈ 7 µM)
Bacillus subtilis
  MIC: 6.25 µg/mL (≈ 14 µM)
Pseudomonas aeruginosa
  MIC: 6.25 µg/mL (≈ 14 µM)
Rattus norvegicus [4]
  tail-flick reaction time at 200 mg/kg: 3.45%

## CC(C)=CCN1CC[C@]2(C)c3cc(O)ccc3C[C@H]1[C@H]2C [(+)-PENTAZOCINE]
Rattus norvegicus [5]
  inhibition in vivo at 2 mg/kg: 2.17%
Rattus norvegicus [6]
  inhibition in vivo at 2 mg/kg: 1.9%
Rattus norvegicus [7]
  inhibition in vivo at 2 mg/kg: 2.18%
Rattus norvegicus [8]
  inhibition in vivo at 2 mg/kg: 2.22%
